Experiment [1] has as its system Rattus norvegicus. Kind of experiment: Maximum inhibitory effect on Angiotensin I induced pressor responses in anesthetized normotensive rats with 10 ug/kg dose of compound given intra venously. The format is functional.
In experiment [2] the test system is Rattus norvegicus. The experiment in a line: Maximum inhibitory effect of on Angiotensin I induced pressor responses in anesthetized normotensive rats with 1.0 mg/Kg dose of compound given perorally. The format is functional. As to conditions: po. The essentials:
(§1)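 Male Wistar slc rats, 300-400 g, anesthetized, fasted 18-20 h. Drug given orally in distilled water once a constant angiotensin I pressor rise was confirmed. […] ID50 from a linear regression curve. Maximum inhibition reported.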

The test system of experiment [3] is Rattus norvegicus. Kind of experiment: The time required for the maximal fall in blood pressure after administration of the compound. The format is functional. The essentials:
(§2)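 Male NCrj SHRs, 18-22 weeks old, about 350 g, baseline systolic pressure 180-200 mmHg, fasted 18-20 h. Drug given orally in distilled water at 1, 2, 5 or 10 mg/kg; vehicle 4 mL/kg. Systolic pressure by tail plethysmograph. Initial value, maximum, time of maximum, change and duration of significant fall recorded; mean ± SE.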

The species entered for experiment [4] is Rattus norvegicus. Kind of experiment: Change in systolic blood pressure. The format is functional, Artery. The essentials:
as §2

The subject of experiment [5] is Rattus norvegicus. Kind of experiment: Maximum inhibitory effect of on Angiotensin I induced pressor responses in anesthetized normotensive rats with 0.5 mg/Kg dose of compound given perorally. The format is functional. As to conditions: po. The essentials: as §1
The species entered for experiment [6] is Rattus norvegicus. Kind of experiment: Inhibitory effect of on Angiotensin I induced pressor responses in normotensive rats when given perorally. The format is functional. To be noted: po, read-out: ID50 (the source's name). An outline of the steps:
as §1

Experiment [7] relates to Rattus norvegicus. The experiment in a line: Initial systolic blood pressure in spontaneously hypertensive rats after administration of 1 mg/kg of compound perorally. To be noted: route oral. The format is functional, Artery. The essentials:
as §2

For experiment [8], the system named is Rattus norvegicus. The experiment in a line: Initial systolic blood pressure in spontaneously hypertensive rats after administration of 5 mg/kg of compound perorally. The format is functional, Artery. To be noted: route oral. An outline of the steps: as §2
In experiment [9] the test system is Rattus norvegicus. The experiment in a line: Initial systolic blood pressure in spontaneously hypertensive rats after administration of 10 mg/kg of compound perorally. As to conditions: route oral. The format is functional, Artery. The essentials:
as §2

The test system of experiment [10] is Rattus norvegicus. Kind of experiment: Initial systolic blood pressure in spontaneously hypertensive rats after administration of 2 mg/kg of compound perorally. It is filed as functional, Artery. As to conditions: route oral. An outline of the steps: as §2
For experiment [11], the system named is Rattus norvegicus. Kind of experiment: Maximum inhibitory effect of on Angiotensin I induced pressor responses in anesthetized normotensive rats with 0.2 mg/Kg dose of compound given perorally. The format is functional. As to conditions: po. An outline of the steps:
as §1

Experiment [12] is filed under the species Rattus norvegicus. Kind of experiment: The duration time of the hypotensive effect showing statistically significant difference from initial value was determined. The format is functional. An outline of the steps: as §2
In experiment [13] the test system is Rattus norvegicus. The experiment in a line: Maximum inhibitory effect on Angiotensin I induced pressor responses in anesthetized normotensive rats with 0.2 mg/Kg dose of compound given perorally. It is filed as functional. As to conditions: po. An outline of the steps:
as §1

The subject of experiment [14] is Rattus norvegicus. The experiment in a line: Maximum effect on systolic blood pressure in spontaneously hypertensive rats after administration of 5 mg/kg of compound perorally. As to conditions: route oral. The format is functional, Artery. An outline of the steps: as §2
Experiment [15] has as its system Rattus norvegicus. The experiment in a line: Maximum effect on systolic blood pressure in spontaneously hypertensive rats after administration of 10 mg/kg of compound perorally. To be noted: route oral. The format is functional, Artery. The essentials:
as §2

The subject of experiment [16] is Rattus norvegicus. Kind of experiment: Maximum effect on systolic blood pressure in spontaneously hypertensive rats after administration of 1 mg/kg of compound perorally. The format is functional, Artery. To be noted: route oral. The essentials: as §2
Experiment [17] concerns Rattus norvegicus. Kind of experiment: Maximum inhibitory effect on Angiotensin I induced pressor responses in anesthetized normotensive rats with 1.0 mg/Kg dose of compound given perorally. To be noted: po. The format is functional. An outline of the steps: as §1
The test system of experiment [18] is Rattus norvegicus. Kind of experiment: Maximum effect on systolic blood pressure in spontaneously hypertensive rats after administration of 2 mg/kg of compound perorally. It is filed as functional, Artery. As to conditions: route oral. An outline of the steps:
as §2

For experiment [19], the system named is Rattus norvegicus. The experiment in a line: Maximum inhibitory effect on Angiotensin I induced pressor responses in anesthetized normotensive rats with 0.5 mg/Kg dose of compound given perorally. To be noted: po. The format is functional. An outline of the steps: as §1
Experiment [20] is filed under the species Rattus norvegicus. The experiment in a line: Inhibitory effect on Angiotensin I induced pressor responses in normotensive rats when given perorally. It is filed as functional. To be noted: po, read-out: ID50 (the source's name). An outline of the steps:
as §1

Experiment [21] relates to Rattus norvegicus. The experiment in a line: Maximum inhibitory effect on Angiotensin I induced pressor responses in anesthetized normotensive rats with 10 ug/kg dose of compound given intravenously. It is filed as functional. To be noted: iv.

“And” between values parts separate entries of the source, which are not always exact repeats. Identical values can stand only once. Bounds are passed on as bounds.

Experimental findings from ChEMBL document CHEMBL1124381, “Studies on angiotensin converting enzyme inhibitors. 4. Synthesis and angiotensin converting enzyme inhibitory activities of 3-acyl-1-alkyl-2-oxoimidazolidine-4-carboxylic acid derivatives” (J Med Chem, 1989) are described below.

With `C[C@H](N[C@@H](CCc1ccccc1)C(=O)O)C(=O)N1C(=O)N(Cc2ccccc2)C[C@H]1C(=O)O`, the inhibition in vivo (usually the drop in the measured response relative to a control, in per cent) at 0.01 mg/kg in the experiment on Rattus norvegicus [1] came out at 39%.
As for `CCCCCCCC[C@H](N[C@@H](C)C(=O)N1C(=O)N(C)C[C@H]1C(=O)O)C(=O)O`, in the experiment with Rattus norvegicus [1], the inhibition in vivo at 0.01 mg/kg turned out to be 53.4%. Moreover, the inhibition in vivo at 1 mg/kg in the experiment with Rattus norvegicus [2] stood at 18.4%.
Consider `CCCCCCCC[C@H](N[C@@H](C)C(=O)N1C(=O)N(Cc2ccccc2)C[C@H]1C(=O)O)C(=O)O`, for which the inhibition in vivo at 0.01 mg/kg in the experiment on Rattus norvegicus [1] amounted to 41%.
On to `CCCCCCCC[C@H](N[C@@H](C)C(=O)N1C(=O)N(C)C[C@H]1C(=O)O)C(=O)OCC`, for which, in the experiment on Rattus norvegicus [2], the inhibition in vivo at 1 mg/kg is 56.2%.
As for `CCOC(=O)[C@H](CCc1ccccc1)N[C@@H](C)C(=O)N1C(=O)N(C)C[C@H]1C(=O)O`, in the experiment on Rattus norvegicus [3], the Time is 3 h and 6 h. Moreover, the Change in the experiment listed under Rattus norvegicus [4] is -25 [middle of 4 runs]. Also, the inhibition in vivo at 0.5 mg/kg in the experiment on Rattus norvegicus [5] stood at 62.7%. Further, the ED50 in the experiment listed under Rattus norvegicus [6] came out at 0.24 mg/kg. For the same compound, the Systolic blood pressure in the experiment on Rattus norvegicus [7] (1 mg/kg) was 190 mmHg and 190.8 mmHg; in the experiment on Rattus norvegicus [8] (5 mg/kg), 191.4 mmHg and 164.3 mmHg; with Rattus norvegicus [9], 192 mmHg; with Rattus norvegicus [10] (2 mg/kg) it was 165.8 mmHg and 192.5 mmHg. The inhibition in vivo at 0.2 mg/kg in the experiment on Rattus norvegicus [11] turned out to be 52%. This compound had a Duration in the experiment listed under Rattus norvegicus [12] greater than 9 h.
In the case of `CCOC(=O)[C@H](CCc1ccccc1)N[C@@H](C)C(=O)N1CCC[C@H]1C(=O)O`, the Time with Rattus norvegicus [3] is 3 h and 6 h. In addition, the Change in the experiment listed under Rattus norvegicus [4] was -23.3 [middle of 4 runs]. Further, the inhibition in vivo at 0.2 mg/kg with Rattus norvegicus [13] amounted to 42.9%. In addition, the Systolic blood pressure in the experiment on Rattus norvegicus [14] is recorded as 166.7 mmHg; with Rattus norvegicus [15] it was 165 mmHg; in the experiment with Rattus norvegicus [7], 190.8 mmHg; with Rattus norvegicus [8] it was 190 mmHg; with Rattus norvegicus [9], 193.3 mmHg; with Rattus norvegicus [10], 192.9 mmHg. Besides, the Systolic blood pressure in the experiment with Rattus norvegicus [16] was 178.3 mmHg; with Rattus norvegicus [18], 168.6 mmHg. For the same compound, the inhibition in vivo at 1 mg/kg with Rattus norvegicus [17] stood at 69.8%. Moreover, the inhibition in vivo at 0.5 mg/kg in the experiment with Rattus norvegicus [19] came out at 50.5%. Further, the Duration in the experiment filed under Rattus norvegicus [12] is greater than 9 h. Besides, the ED50 in the experiment filed under Rattus norvegicus [20] came out at 0.3 mg/kg.
Turning to `C[C@H](N[C@@H](CCc1ccccc1)C(=O)O)C(=O)N1C(=O)N(C)C[C@H]1C(=O)O`, in the experiment on Rattus norvegicus [1], the inhibition in vivo at 0.01 mg/kg was determined as 62.4%. In addition, in the experiment with Rattus norvegicus [11], the inhibition in vivo at 0.2 mg/kg was -7.2%. Further, in the experiment with Rattus norvegicus [2], the inhibition in vivo at 1 mg/kg came to 26.3%.
Consider `C[C@H](N[C@@H](CCc1ccccc1)C(=O)O)C(=O)N1CCC[C@H]1C(=O)O` [ENALAPRILAT ANHYDROUS], for which the inhibition in vivo at 0.01 mg/kg with Rattus norvegicus [21] was found to be 54.5%.
